Data reported in ChEMBL document CHEMBL4732044, “Discovery of a promising agent IQZ23 for the treatment of obesity and related metabolic disorders” (Eur J Med Chem, 2020).
Calls of active or inactive are those of the source. The rule behind the calls is not given here.

What was measured:
[1] = tested on: 3T3-L1; experiment: Activation of AMPK pathway in adipogenic cocktail-induced mouse 3T3-L1 cells assessed as increase in phosphorylation AMPKalpha at Thr172 residue at 0.01 to 1 uM after 24 hrs by Western blot analysis; type: cell-based; conditions: filed as activator, dose 0.01-1 µM
Summary of the method: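 Confluent 3T3-L1 pre-adipocytes exposed to adipogenic cocktail for 24 h with or without compound (0, 0.01, 0.1, 1 µM); DMSO vehicle. Lysates analysed by SDS-PAGE/Western blot for pAMPKα (Thr-172), normalized to actin, Ctrl set as 1. N = 4 independent experiments.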

[2] = tested on: 3T3-L1; experiment: Activation of AMPK pathway in mouse 3T3-L1 cells assessed as increase in number of mitochondria copy at 1 uM after 24 hrs in presence of compound C by mito-tracker staining based Confocal microscopic method
Summary of the method: (§1)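 3T3-L1 cells grown in DMEM with 10% FBS at 37 °C and 5% CO2. After treatment, cells were stained for 30 min at 37 °C in the dark with 1 µM Mito-Tracker plus Hoechst 33342 (1:1000) and imaged by confocal microscopy (excitation 633 and 405 nm). Mitochondrial copy number was also taken as the mtDNA/nDNA ratio by PCR (cytochrome C versus 18S rRNA).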

[3] = tested on: 3T3-L1; experiment: Activation of AMPK pathway in mouse 3T3-L1 cells assessed as increase in oxygen consumption at 1 uM after 5 to 10 mins by XF-96 cell analyzer method; type: cell-based; conditions: filed as activator, time 5-10 min
Summary of the method: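 3T3-L1 cells seeded in quintuplicate at 5000 cells/well in an XF-96 plate. Equilibrated in assay medium at 37 °C for 30 min. Baseline OCR measured over 3–5 min, then compound injected to final concentration and OCR measured at set time points. Cell number counted at end.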

[4] = tested on: 3T3-L1; experiment: Lipid lowering activity in mouse 3T3-L1 cells assessed as reduction in adipogenic cocktail-induced triglyceride levels incubated for 6 days by GPO-POD assay; type: functional, cell-based; conditions: for EC50: 3T3-L1, 144 h
Summary of the method: (§2)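 Confluent 3T3-L1 cells were treated from day 0 in cocktail (IBMX, dexamethasone, insulin) for 3 days, then re-dosed in insulin medium for 3 more days. For dose–response, concentrations were 0–10 µM (0.01, 0.1, 0.3, 1, 3, 10). On day 6, cells were lysed in 0.2% Triton X-100 and TG was measured by GPO-POD and normalized to BCA protein as % of control. EC50 was fitted from the dose–response. N = 4.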

[5] = target: RAC-alpha serine/threonine-protein kinase (Mus musculus) (UniProt P31750); experiment: Activation of AKT in mouse C2C12 cells assessed as AKT phosphorylation at […] 308 residue at 1 uM after 6 hrs by Western blot analysis; type: cell-based
Summary of the method: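 C2C12 myoblasts kept in DMEM with 10% FBS and 1% penicillin/streptomycin at 37 °C under 5% CO2.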

[6] = tested on: 3T3-L1; experiment: Activation of AMPK pathway in mouse 3T3-L1 cells assessed as increase in number of mitochondria copy at 1 uM after 24 hrs by mito-tracker staining based Confocal microscopic method; conditions: filed as activator; summary of the method: as §1
[7] = Stability in Sprague-Dawley rat liver microsomes assessed as rate constant […] up to 60 mins in presence of NADPH by LC-MS/MS analysis; type: ADME, Microsome
[8] = Half life in Sprague-Dawley rat liver microsomes assessed as rate constant […] up to 60 mins in presence of NADPH by LC-MS/MS analysis; type: ADME, Microsome
[9] = tested on: 3T3-L1; experiment: Inhibition of mouse 3T3-L1 cells adipocyte differentiation assessed as reduction in adipogenic cocktail-induced C/EBPdelta mRNA expression after 24 hrs by RT-qPCR analysis; type: functional, cell-based; conditions: dose 0.01-1 µM
Summary of the method: (§3)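 Confluent 3T3-L1 preadipocytes received differentiation cocktail (0.5 mM IBMX, 100 ng/mL dexamethasone, 2 µg/mL insulin) with compound (0.01–1 µM; metformin 1 mM) for 24 h. mRNA was measured by SYBR Green RT-qPCR (30 cycles), normalized to β-actin, with the differentiated control set to 1. N = 4 independent experiments.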

[10] = AUC(0 to infinity) in Sprague-Dawley rat at 5 mg/kg, po up to 24 hrs by LC-MS/MS analysis; type: ADME, organism-based; parameters: route oral, dose 5 mg/kg, time <=24; conditions: in vivo
Summary of the method: (§4)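 Male Sprague-Dawley rats (180-220 g, n = 3) were dosed intragastrically at 5 mg/kg in ethanol/saline (5:95). Plasma was collected at 0, 30 min, 1, 2, 4, 8, 12 and 24 h post-dose and quantified by LC-MS/MS. Pharmacokinetic parameters were derived from the plasma concentration-time profile.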

[11] = Effect on total AKT level in mouse C2C12 cells at 1 uM after 6 hrs by Western blot analysis; type: ADME, cell-based; conditions: c2c12, 6 h
[12] = Oral bioavailability in Sprague-Dawley rat at 5 mg/kg up to 24 hrs by LC-MS/MS analysis; type: ADME, organism-based; conditions: in vivo
Summary of the method: (§5)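 Male SD rats (180–220 g, n = 3) received compound in ethanol/saline (5:95), either intravenously at 2 mg/kg or intragastrically at 5 mg/kg. Plasma was sampled at 0, 0.5, 1, 2, 4, 8, 12 and 24 h. Concentrations were measured by LC-MS/MS, and PK parameters were calculated from the concentration–time data.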

[13] = tested on: 3T3-L1; experiment: Inhibition of mouse 3T3-L1 cells adipocyte differentiation assessed as reduction in adipogenic cocktail-induced PPARgamma mRNA expression after 24 hrs by RT-qPCR analysis; type: functional, cell-based; conditions: dose 0.01-1 µM; summary of the method: as §3
[14] = tested on: 3T3-L1; experiment: Inhibition of mouse 3T3-L1 cells adipocyte differentiation assessed as reduction in adipogenic cocktail-induced C/EBPbeta mRNA expression after 24 hrs by RT-qPCR analysis; type: functional, cell-based; conditions: dose 0.01-1 µM; summary of the method: as §3
[15] = MRT(0 to infinity) in Sprague-Dawley rat at 5 mg/kg, po up to 24 hrs by LC-MS/MS analysis; type: ADME, organism-based; conditions: in vivo; summary of the method: as §5
[16] = tested on: 3T3-L1; experiment: Inhibition of mouse 3T3-L1 cells adipocyte differentiation assessed as reduction in adipogenic cocktail-induced C/EBPalpha mRNA expression after 24 hrs by RT-qPCR analysis; type: functional, cell-based; conditions: dose 0.01-1 µM; summary of the method: as §3
[17] = AUC(0 to t) in Sprague-Dawley rat at 5 mg/kg, po up to 24 hrs by LC-MS/MS analysis; type: ADME, organism-based; parameters: route oral, dose 5 mg/kg, time <=24; conditions: in vivo; summary of the method: as §4
[18] = Tmax in Sprague-Dawley rat at 5 mg/kg, po up to 24 hrs by LC-MS/MS analysis; type: ADME, organism-based; conditions: in vivo
Summary of the method: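 Male Sprague-Dawley rats (180-220 g, n = 3) were dosed intragastrically at 5 mg/kg in ethanol/saline (5:95); a separate iv arm received 2 mg/kg. Blood was drawn at 0, 30 min, 1, 2, 4, 8, 12 and 24 h and centrifuged to obtain plasma. Drug levels were measured by LC-MS/MS, and pharmacokinetic parameters were calculated from the concentration–time data.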

[19] = Cmax in Sprague-Dawley rat at 5 mg/kg, po up to 24 hrs by LC-MS/MS analysis; type: ADME, organism-based; parameters: route oral, dose 5 mg/kg, time <=24; conditions: in vivo; summary of the method: as §5
[20] = Stability in Sprague-Dawley rat liver microsomes assessed as remaining compound […] up to 60 mins in presence of NADPH by LC-MS/MS analysis; type: ADME, Microsome; conditions: read-out: Stabilty
[21] = tested on: 3T3-L1; experiment: Lipid lowering activity in mouse 3T3-L1 cells assessed as reduction in adipogenic cocktail-induced triglyceride levels at 1 uM incubated for 6 days by GPO-POD assay relative to control; type: functional; parameters: scale not given: the % may be the effect or the level left; conditions: time 6 day; summary of the method: as §2
[22] = Intrinsic clearance in Sprague-Dawley rat liver microsomes assessed as rate constant […] up to 60 mins in presence of NADPH by LC-MS/MS analysis; type: ADME, Microsome; conditions: read-out: CLH

Chain of RAC-alpha serine/threonine-protein kinase (Mus musculus) (P31750 whole entry): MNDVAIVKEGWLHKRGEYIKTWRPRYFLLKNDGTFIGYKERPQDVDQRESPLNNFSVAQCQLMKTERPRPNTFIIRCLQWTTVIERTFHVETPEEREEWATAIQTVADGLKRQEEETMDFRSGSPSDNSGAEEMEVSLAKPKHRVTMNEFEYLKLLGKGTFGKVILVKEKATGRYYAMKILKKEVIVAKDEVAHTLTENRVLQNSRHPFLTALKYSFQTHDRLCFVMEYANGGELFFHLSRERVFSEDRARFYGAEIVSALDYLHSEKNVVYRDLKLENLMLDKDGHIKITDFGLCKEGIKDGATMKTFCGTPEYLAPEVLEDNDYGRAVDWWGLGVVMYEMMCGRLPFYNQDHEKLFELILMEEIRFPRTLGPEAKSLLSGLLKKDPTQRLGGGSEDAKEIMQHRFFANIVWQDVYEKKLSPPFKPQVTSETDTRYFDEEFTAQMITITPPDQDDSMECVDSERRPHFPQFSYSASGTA

Structure (SMILES) | Activity [1] | Activity [2] | Activity [3] | EC50 [4] [nM] | Activity [5] | Activity [6] | k el at 1 h [7] [s⁻¹] | half-life [8] [h] | inhibition [9] | AUC(0-inf) [10] [ng·h/mL] | Activity [11] | bioavailability [12] [%] | inhibition [13] | inhibition [14] | MRT inf [15] [h] | inhibition [16] | AUC(0-t) at 24 h [17] [ng·h/mL] | Tmax [18] [h] | Cmax [19] [ng/mL] | remaining at 1 h [20] [%] | also measured
COc1ccc2[nH]c(-c3nc(NCCCCN4CCCC4)c4ccccc4n3)c(C=O)c2c1 | Active | inactive | Active | 33 | inactive | Active | 6.17e-05 | 3.12 | Dose-dependent effect | 384 | Non-Toxic | 48.6 | Dose-dependent effect | Dose-dependent effect | 7.5 | Dose-dependent effect | 374 | 4 | 37.1 | 80.7 | Activity ([4]; dose 1-5 µM, time 6.0 day): Dose-dependent effect; Activity [21]: >=50%; microsomal CLint [22]: 3.7 µL/min/mg
CN(C)CCCNc1nc(-c2[nH]c3ccccc3c2C=O)nc2ccccc12 | Active | inactive | Active | 91 | inactive | Active | 8.83e-05 | 2.18 | Dose-dependent effect | 294 | Non-Toxic | 43.8 | Dose-dependent effect | Dose-dependent effect | 9.62 | Dose-dependent effect | 247 | 4.7 | 23.8 | 71 | Activity [21]: 79.2%; microsomal CLint [22]: 6.3 µL/min/mg
